# Laboratory results taken from ChEMBL document CHEMBL4229515, “A novel synthesis of 2-arylbenzimidazoles in molecular sieves-MeOH system and their antitubercular activity” (Bioorg Med Chem, 2018).
# How the values were obtained:
# Type in all cases: organism-based
# Conditions in all cases: in vivo, 168 h
# Mus musculus [1] = test: Acute toxicity in Swiss albino mouse assessed as effect on triglyceride levels at 5 mg/kg, po after 7 days (reference value: 45.21 +/- 2.95 mg/dL)
# Mus musculus [2] = test: Acute toxicity in Swiss albino mouse assessed as effect on tissue protein levels at 5 mg/kg, po after 7 days (reference value: 0.06 +/- 0.004 mg/mL)
# Mus musculus [3] = test: Acute toxicity in Swiss albino mouse assessed as depression at 1000 mg/kg, po measured over 7 days
# Summary of the method: (§1)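 Single acute oral dose of 5, 50, 300 or 1000 mg/kg body weight, with an untreated control group; n=6 mice per group. Animals observed for 7 days for morbidity, mortality, behaviour and body weight. At the end, blood and serum were analysed, and organs were examined grossly with absolute and relative weights. Data are mean±SE; P<0.05 was taken as significant versus control and the lower-dose groups.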
# Mus musculus [4] = test: Acute toxicity in Swiss albino mouse assessed as effect on absolute brain weight at 5 to 1000 mg/kg, po after 7 days; summary of the method: as §1
# Mus musculus [5] = test: Acute toxicity in Swiss albino mouse assessed as effect on relative lung weight at 5 to 1000 mg/kg, po after 7 days; summary of the method: as §1
smiles,measurement,setting,value
COc1ccc2c(c1)nc(-c1ccccc1OC)n2Cc1ccccc1OC,Activity,Mus musculus [1],48.61 mg/dL
same,Activity,Mus musculus [2],0.06 mg/mL
same,Activity,Mus musculus [3],Non-Toxic
same,Activity,Mus musculus [4],Non-Toxic
same,Activity,Mus musculus [5],Non-Toxic
